ChEMBL document CHEMBL4261506, “Synthesis and biological evaluation of N-alkyl naphthoimidazoles derived from β-lapachone against Trypanosoma cruzi bloodstream trypomastigotes” (Medchemcomm, 2017)

test system: Trypanosoma cruzi; assay: Trypanocidal activity against bloodstream trypomastigote stage of Trypanosoma cruzi Y isolated from parasite infected Swiss mouse assessed as induction of parasite lysis after 24 hrs by Neubauer chamber based cell counting method; type: functional, organism-based; conditions: not given
How it was run: (§1)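 Y-strain bloodstream trypomastigotes at 5 × 10^6 cells per ml in DME medium plus 10% blood (some runs in DMES without blood), mixed 1:1 with compound diluted in DME at twice final concentration. DMSO final ≤0.1%. Incubated at 4 °C. Cells counted after 24 h; IC50 taken as the concentration giving 50% parasite lysis.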

Question: With `Cc1ccc(-c2nc3c([nH]2)c2c(c4ccccc43)OC(C)(C)CC2)cc1` as the molecule, how does the IC50 read?
Answer: 37.5 µM

test system: Trypanosoma cruzi; assay: Potency index, ratio of benznidazole IC50 to test compound IC50 for bloodstream trypomastigote stage of Trypanosoma cruzi Y; type: functional; conditions: not given

Question: For `CCCCCCn1cnc2c3c(c4ccccc4c21)OC(C)(C)CC3`, which “Ratio IC50” value is on record?
Answer: 2.2

Question: With `CCCCCCn1cnc2c3ccccc3c3c(c21)CCC(C)(C)O3` as the molecule, how does the “Ratio IC50” value read?
Answer: 3.2

test system: not listed separately; assay: Selectivity index, ratio of LC50 for Swiss mouse peritoneal macrophages to IC50 for bloodstream trypomastigote stage of Trypanosoma cruzi Y; type: toxicity; conditions: read-out: Ratio LC50/IC50
How it was run: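 Y strain bloodstream trypomastigotes at 5 × 10^6 cells/ml in DME plus 10% blood, mixed 1:1 with compound at twice the final concentration, 24 h at 4 °C, counted; IC50 = 50% lysis. […] Index = LC50/IC50. DMSO final ≤0.1%.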

Question: With `CCCCCCn1cnc2c3c(c4ccccc4c21)OC(C)(C)CC3` as the molecule, how does the selectivity ratio read?
Answer: 2.7

Question: Which selectivity ratio does the source give for `CCCCCCn1cnc2c3ccccc3c3c(c21)CCC(C)(C)O3` here?
Answer: 13.4

test system: Trypanosoma cruzi; assay: Trypanocidal activity against trypomastigote stage of Trypanosoma cruzi; type: functional, organism-based; conditions: not given; how it was run: as §1

Question: Which IC50 does the source give for `CC1(C)CCc2c(c3ccccc3c3nc(-c4ccccc4)[nH]c23)O1` here?
Answer: 37 µM

test system: not listed separately; assay: Cytotoxicity against Swiss mouse peritoneal macrophages after 24 hrs by Prestoblue assay; type: cell-based, Peritoneal macrophage; conditions: read-out: LC50

Question: Which CC50 at 24 h does the source give for `CCCCCCn1cnc2c3c(c4ccccc4c21)OC(C)(C)CC3` here?
Answer: 117 µM

Question: For `CCCCCCn1cnc2c3ccccc3c3c(c21)CCC(C)(C)O3`, which CC50 at 24 h is on record?
Answer: 422 µM

test system: Trypanosoma cruzi; assay: Trypanocidal activity against bloodstream trypomastigote stage of Trypanosoma cruzi Y assessed as induction of parasite lysis after 24 hrs by Neubauer chamber based cell counting method; type: functional, organism-based; conditions: not given; how it was run: as §1

Question: With `COc1cc(-c2nc3c([nH]2)c2c(c4ccccc43)OC(C)(C)CC2)ccc1O` as the molecule, how does the IC50 read?
Answer: 252 µM

Question: For `CC1(C)CCc2c(c3ccccc3c3nc(-c4ccc(Cl)cc4Cl)[nH]c23)O1`, which IC50 is on record?
Answer: > 4000 µM

Question: Which IC50 does the source give for `CCCCn1cnc2c3ccccc3c3c(c21)CCC(C)(C)O3` here?
Answer: 123 µM

Question: For `CCCCCn1cnc2c3c(c4ccccc4c21)OC(C)(C)CC3`, which IC50 is on record?
Answer: 92.7 µM

Question: With `COc1ccccc1-c1nc2c([nH]1)c1c(c3ccccc32)OC(C)(C)CC1` as the molecule, how does the IC50 read?
Answer: > 6500 µM

Question: With `CCCn1cnc2c3ccccc3c3c(c21)CCC(C)(C)O3` as the molecule, how does the IC50 read?
Answer: 172 µM

Question: For `CC1(C)CCc2c(c3ccccc3c3nc(-c4cccs4)[nH]c23)O1`, which IC50 is on record?
Answer: 170 µM

Question: For `CCCCCCCCCCCCn1cnc2c3ccccc3c3c(c21)CCC(C)(C)O3`, which IC50 is on record?
Answer: 192 µM

Question: For `CC1(C)CCc2c(c3ccccc3c3nc(-c4ccc(C(F)(F)F)cc4)[nH]c23)O1`, which IC50 is on record?
Answer: 250 µM

Question: With `CC1(C)CCc2c(c3ccccc3c3nc(-c4ccccc4C#N)[nH]c23)O1` as the molecule, how does the IC50 read?
Answer: > 6500 µM

Question: For `CCCCCCCCn1cnc2c3ccccc3c3c(c21)CCC(C)(C)O3`, which IC50 is on record?
Answer: 180 µM

Question: Which IC50 does the source give for `CCCn1cnc2c3c(c4ccccc4c21)OC(C)(C)CC3` here?
Answer: 99.7 µM

Question: With `CCCCCCCCn1cnc2c3c(c4ccccc4c21)OC(C)(C)CC3` as the molecule, how does the IC50 read?
Answer: 376 µM

Question: Which IC50 does the source give for `CCCCCCCCCn1cnc2c3ccccc3c3c(c21)CCC(C)(C)O3` here?
Answer: 295 µM

Question: Which IC50 does the source give for `CC1(C)CCc2c(c3ccccc3c3nc(-c4cccc5ccccc45)[nH]c23)O1` here?
Answer: 1680 µM

Question: Which IC50 does the source give for `CCCCCCCn1cnc2c3c(c4ccccc4c21)OC(C)(C)CC3` here?
Answer: 407 µM

Question: Which IC50 does the source give for `CC1(C)CCc2c(c3ccccc3c3nc(-c4ccc([N+](=O)[O-])cc4)[nH]c23)O1` here?
Answer: 250 µM

Question: For `CC1(C)CCc2c(c3ccccc3c3nc(-c4c(Cl)cccc4Cl)[nH]c23)O1`, which IC50 is on record?
Answer: 2120 µM

Question: With `CCCCCCn1cnc2c3c(c4ccccc4c21)OC(C)(C)CC3` as the molecule, how does the IC50 read?
Answer: 42.5 µM

Question: Which IC50 does the source give for `Cc1cccc(-c2nc3c([nH]2)c2c(c4ccccc43)OC(C)(C)CC2)c1` here?
Answer: 37.5 µM

Question: For `CCCCCCn1cnc2c3ccccc3c3c(c21)CCC(C)(C)O3`, which IC50 is on record?
Answer: 31.5 µM

Question: For `CCCCCn1cnc2c3ccccc3c3c(c21)CCC(C)(C)O3`, which IC50 is on record?
Answer: 124 µM

Question: With `CCCCn1cnc2c3c(c4ccccc4c21)OC(C)(C)CC3` as the molecule, how does the IC50 read?
Answer: 106 µM

Question: For `CCCCCCCCCn1cnc2c3c(c4ccccc4c21)OC(C)(C)CC3`, which IC50 is on record?
Answer: 195 µM

Question: Which IC50 does the source give for `CCCCCCCn1cnc2c3ccccc3c3c(c21)CCC(C)(C)O3` here?
Answer: 99 µM

Question: For `COc1ccc(-c2nc3c([nH]2)c2c(c4ccccc43)OC(C)(C)CC2)cc1`, which IC50 is on record?
Answer: 250 µM

Question: With `CCCCCCCCCCCCn1cnc2c3c(c4ccccc4c21)OC(C)(C)CC3` as the molecule, how does the IC50 read?
Answer: > 500 µM

Question: For `CC1(C)CCc2c(c3ccccc3c3nc[nH]c23)O1`, which IC50 is on record?
Answer: 89.5 µM
